ChEMBL document CHEMBL5247578, “Effective synthesis of benzimidazoles-imidazo[1,2-a]pyrazine conjugates: A comparative study of mono-and bis-benzimidazoles for antitumor activity” (Eur J Med Chem, 2019)

Key:
HEK293 = experiment: Cytotoxicity against human HEK293 cells assessed as reduction in cell viability at 0.0000001 M incubated for 48 hrs by MTT colorimetric assay relative to control; format: toxicity, cell-based; details: hek293, 48 h, 0.1 µM, dose 100 nM
UACC-257 = experiment: Antiproliferative activity against human UACC-257 cells assessed as cell growth at 0.00000001 M incubated for 48 hrs by SRB assay relative to control; format: functional; details: dose 10 nM, read-out: Activity
UO-31 = experiment: Antiproliferative activity against human UO-31 cells assessed as cell growth inhibition by measuring lethal concentration incubated for 48 hrs by sulforhodamine B assay; format: functional; details: read-out: LC50 (the source's name)
Summary of the method: (§1)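 NCI-60 five-dose screen (10^-4 to 10^-8 M, 10-fold dilutions; DMSO stocks). Cells in RPMI 1640 with 5% FBS and 2 mM L-glutamine, preincubated 24 h, then exposed 48 h at 37 °C, 5% CO2. Fixed with cold TCA, stained with 0.4% SRB, absorbance read at 515 nm. Time-zero plates used as reference. LC50 taken from [(Ti-Tz)/Tz]×100 […].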

TK-10 = experiment: Antiproliferative activity against human TK-10 cells assessed as cell growth inhibition by measuring lethal concentration incubated for 48 hrs by sulforhodamine B assay; format: functional; details: read-out: LC50 (the source's name); summary of the method: as §1
NCI/ADR-RES = experiment: Antiproliferative activity against human NCI/ADR-RES cells assessed as cell growth inhibition by measuring lethal concentration incubated for 48 hrs by sulforhodamine B assay; format: functional; details: read-out: LC50 (the source's name)
OVCAR-8 = experiment: Antiproliferative activity against human OVCAR-8 cells assessed as cell growth inhibition by measuring lethal concentration incubated for 48 hrs by sulforhodamine B assay; format: functional; details: read-out: LC50 (the source's name)
KM12 = experiment: Antiproliferative activity against human KM12 cells assessed as cell growth inhibition by measuring lethal concentration incubated for 48 hrs by sulforhodamine B assay; format: functional; details: read-out: LC50 (the source's name)
DU-145 [1] = experiment: Growth inhibition against human DU-145 cells assessed as total growth inhibitory concentration incubated for 48 hrs by sulforhodamine B assay; format: functional
SNB-19 = experiment: Growth inhibition against human SNB-19 cells assessed as total growth inhibitory concentration incubated for 48 hrs by sulforhodamine B assay; format: functional
NCI-H460 [2] = experiment: Growth inhibition against human NCI-H460 cells assessed as total growth inhibitory concentration incubated for 48 hrs by sulforhodamine B assay; format: functional
NCI-H23 [3] = experiment: Growth inhibition against human NCI-H23 cells assessed as total growth inhibitory concentration incubated for 48 hrs by sulforhodamine B assay; format: functional
RPMI-8226 [4] = experiment: Growth inhibition against human RPMI-8226 cells assessed as total growth inhibitory concentration incubated for 48 hrs by sulforhodamine B assay; format: functional
OVCAR-3 = experiment: Growth inhibition against human OVCAR-3 cells incubated for 48 hrs by sulforhodamine B assay; format: functional
SK-MEL-2 = experiment: Growth inhibition against human SK-MEL-2 cells incubated for 48 hrs by sulforhodamine B assay; format: functional
LOX IMVI = experiment: Growth inhibition against human LOX IMVI cells incubated for 48 hrs by sulforhodamine B assay; format: functional
SNB-75 = experiment: Growth inhibition against human SNB-75 cells incubated for 48 hrs by sulforhodamine B assay; format: functional
HOP-92 = experiment: Growth inhibition against human HOP-92 cells incubated for 48 hrs by sulforhodamine B assay; format: functional
CCRF-CEM [5] = experiment: Antiproliferative activity against human CCRF-CEM cells assessed as cell growth at 0.0000001 M incubated for 48 hrs by SRB assay relative to control; format: functional; details: dose 100 nM, read-out: Activity
Summary of the method: (§2)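 NCI-60 five-dose screen over 10^-4–10^-8 M (10-fold dilutions). Cells grown in RPMI 1640 with 5% FBS and 2 mM L-glutamine, seeded at 5,000–40,000 cells/well and preincubated 24 h. Drug from DMSO stock, 48 h at 37 °C, 5% CO2. Adherent cells TCA-fixed and stained with 0.4% SRB; A515 read. Percent growth = (Ti−Tz)/(C−Tz)×100, or (Ti−Tz)/Tz×100 when Ti<Tz.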

NCI-H460 [6] = experiment: Antiproliferative activity against human NCI-H460 cells assessed as cell growth at 0.0000001 M incubated for 48 hrs by SRB assay relative to control; format: functional; details: dose 100 nM, read-out: Activity
HT-29 = experiment: Antiproliferative activity against human HT-29 cells assessed as cell growth at 0.0000001 M incubated for 48 hrs by SRB assay relative to control; format: functional; details: dose 100 nM, read-out: Activity
Summary of the method: (§3)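 NCI-60 five-dose screen (10^-4 to 10^-8 M). Cells grown in RPMI 1640 with 5% FBS and 2 mM L-glutamine, plated at 5,000-40,000 cells/well and preincubated 24 h. Drug given from DMSO stock, then 48 h at 37 °C, 5% CO2. For adherent lines, cells fixed with cold TCA, SRB-stained and read at 515 nm. Percent growth taken against time-zero and untreated control.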

SK-MEL-28 = experiment: Antiproliferative activity against human SK-MEL-28 cells assessed as cell growth at 0.0000001 M incubated for 48 hrs by SRB assay relative to control; format: functional; details: dose 100 nM, read-out: Activity
CCRF-CEM [7] = experiment: Antiproliferative activity against human CCRF-CEM cells assessed as cell growth at 0.000001 M incubated for 48 hrs by SRB assay relative to control; format: functional; details: read-out: Activity; summary of the method: as §2
OVCAR-5 = experiment: Antiproliferative activity against human OVCAR-5 cells assessed as cell growth at 0.00001 M incubated for 48 hrs by SRB assay relative to control; format: functional; details: read-out: Activity
Hs-578T = experiment: Antiproliferative activity against human Hs-578T cells assessed as cell growth at 0.00001 M incubated for 48 hrs by SRB assay relative to control; format: functional; details: read-out: Activity
Summary of the method: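 NCI-60 five-dose mode, 10^-4 to 10^-8 M in 10-fold steps. RPMI 1640, 5% FBS, 2 mM L-glutamine; 24 h preincubation, then 48 h drug exposure at 37 °C. Stocks in DMSO at 400× the top concentration, diluted in medium with gentamicin. TCA fixation, SRB staining, absorbance at 515 nm. Percent growth from time-zero (Tz), control (C) and test (Ti) readings.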

T47D = experiment: Antiproliferative activity against human T47D cells assessed as cell growth at 0.00001 M incubated for 48 hrs by SRB assay relative to control; format: functional; details: read-out: Activity
RPMI-8226 [8] = experiment: Antiproliferative activity against human RPMI-8226 cells assessed as cell growth at 0.0001 M incubated for 48 hrs by SRB assay relative to control; format: functional; details: read-out: Activity
NCI-H23 [9] = experiment: Antiproliferative activity against human NCI-H23 cells assessed as cell growth at 0.0001 M incubated for 48 hrs by SRB assay relative to control; format: functional; details: read-out: Activity
HCT-116 = experiment: Antiproliferative activity against human HCT-116 cells assessed as cell growth at 0.0001 M incubated for 48 hrs by SRB assay relative to control; format: functional; details: read-out: Activity; summary of the method: as §3
A498 = experiment: Antiproliferative activity against human A498 cells assessed as cell growth at 0.0001 M incubated for 48 hrs by SRB assay relative to control; format: functional; details: read-out: Activity; summary of the method: as §2
DU-145 [10] = experiment: Antiproliferative activity against human DU-145 cells assessed as cell growth at 0.0001 M incubated for 48 hrs by SRB assay relative to control; format: functional; details: read-out: Activity; summary of the method: as §3
MDA-MB-468 = experiment: Antiproliferative activity against human MDA-MB-468 cells assessed as cell growth at 0.0001 M incubated for 48 hrs by SRB assay relative to control; format: functional; details: read-out: Activity

Row | Structure (SMILES) | Activity (HEK293) | growth at 0.01 µM (UACC-257) | CC50 (UO-31) | CC50 (TK-10) | CC50 (NCI/ADR-RES) | CC50 (OVCAR-8) | CC50 (KM12) | TGI (DU-145 [1]) | TGI (SNB-19) | TGI (NCI-H460 [2]) | TGI (NCI-H23 [3]) | TGI (RPMI-8226 [4]) | GI50 (OVCAR-3) | GI50 (SK-MEL-2) | GI50 (LOX IMVI) | GI50 (SNB-75) | GI50 (HOP-92) | growth at 0.1 µM (CCRF-CEM [5]) | growth at 0.1 µM (NCI-H460 [6]) | growth at 0.1 µM (HT-29) | also measured
1 | COc1ccc(-c2cn3ccnc3c(-c3ccc4ncn(C5CCCCC5)c4c3)n2)cc1 | 14.79% | 100% | > 100 µM | > 100 µM | > 100 µM | > 100 µM | > 100 µM | > 100 µM | > 100 µM | > 100 µM | > 100 µM | > 100 µM | 0.411 µM | 0.944 µM | 0.741 µM | 0.733 µM | 1.18 µM | 107% | 107% | 92% | growth at 0.1 µM (SK-MEL-28): 95%; growth at 1 µM (CCRF-CEM [7]): 59%; growth at 10 µM (OVCAR-5): 31%; growth at 10 µM (Hs-578T): 6%; growth at 10 µM (T47D): -24%; growth at 100 µM (RPMI-8226 [8]): 15%; growth at 100 µM (NCI-H23 [9]): 22%; growth at 100 µM (HCT-116): -29%; growth at 100 µM (A498): 24%; growth at 100 µM (DU-145 [10]): 17%; growth at 100 µM (MDA-MB-468): 10%
2 | c1ccc(Cn2cnc3ccc(-c4nc(-c5ccc6c(c5)ncn6C5CCCCC5)cn5ccnc45)cc32)cc1 | 13.6% | 101% | > 100 µM | > 100 µM | > 100 µM | > 100 µM | > 100 µM | 2.1 µM | > 100 µM | 5.66 µM | 4.49 µM | 4.5 µM | 2.27 µM | 2.02 µM | 1.64 µM | 1.19 µM | 1.25 µM | 113% | 108% | 97% | growth at 0.1 µM (SK-MEL-28): 96%; growth at 1 µM (CCRF-CEM [7]): 72%; growth at 10 µM (OVCAR-5): -3%; growth at 10 µM (Hs-578T): 1%; growth at 10 µM (T47D): -2%; growth at 100 µM (RPMI-8226 [8]): -33%; growth at 100 µM (NCI-H23 [9]): -79%; growth at 100 µM (HCT-116): -33%; growth at 100 µM (A498): -83%; growth at 100 µM (DU-145 [10]): -8%; growth at 100 µM (MDA-MB-468): -7%
